Results: paper PMC7814465 (Cell reports, 2020)
Primed or numbered codes have the meaning given here. Ends that are not written are not given here. FITC′ = fluorescein isothiocyanate

How the values were obtained:
[1] = system: NTRs (importins) from HeLa cytosol; test: Pull-down from HeLa cytosol with biotinylated DPR, NTRs; format: binding; details: immobilized biotinylated peptide, western blot
Outline: (§1)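 It was cleared at 21,000 g, 4°C. Cytosol was incubated under physiological buffer conditions with biotinylated DPR peptides immobilized on ovalbumin-blocked streptavidin beads, and bound NTRs were detected by western blot.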

GST-GR25 / TDP-43 = test: Sedimentation of GST-GR25 with TDP-43 and NTRs; format: biochemical; details: anti-GST western blot, three independent experiments
Outline: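 1 µM TDP-43-MBP-His was Tev-cleaved (20 µg/ml His-Tev, 60 min, 30°C) with or without equimolar GST-tagged DPR and/or NTRs. Samples were centrifuged 15 min at 21,000 g, 4°C. Equal volumes of supernatant and pellet were analysed by anti-GST western blot.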

Impα3 (His-Impα3) = test: SDD-AGE oligomer formation, Impα3; format: biochemical, rat; details: 10-fold molar excess: 2 μM importin, 20 μM TMR-DPR, pH 7.5, 200 mM NaCl, 1 h RT
TNPO1 (His-TNPO1) = test: SDD-AGE oligomer formation, TNPO1; format: biochemical; details: 10-fold molar excess: 2 μM importin, 20 μM TMR-DPR, pH 7.5, 200 mM NaCl, 1 h RT
[2] = system: TDP-43 (TDP-43-Tev-MBP/MBP-Tev-TDP-43-GFP); test: TDP-43 condensate formation with DPRs, microscopy; format: biochemical; details: TMR-labeled DPR, equimolar (1x) or two-fold (2x), 2 μM TDP-43/TDP-43-GFP, Tev cleavage, 200 mM NaCl, pH 7.5
Outline: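 Size-exclusion-purified TDP-43-MBP-His (2 μM) was mixed with substoichiometric MBP-TDP-43-GFP-His (1:4–1:5). Condensates were imaged by laser scanning confocal microscopy.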

CRM1 = test: Sedimentation assay, CRM1; format: biochemical
Outline: (§2)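 Protein was 1 µM purified NTR alone, or 500 nM Impα with 500 nM Impβ. Samples were centrifuged 15 min at 21,000 g, 4°C. Equal volumes of supernatant and pellet were analysed by SDS-PAGE with Sypro-Ruby stain or western blot.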

Impα3 [3] = test: Pull-down with purified Impα3; format: binding, rat; details: biotinylated peptide, purified Impα3, pH 7.5, 200 mM NaCl
Outline: (§3)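 Streptavidin beads were blocked with 20 mg/ml ovalbumin, then loaded overnight with 5 µg biotinylated DPR peptide per reaction. 5 µg purified prey protein was added in 50 mM Tris pH 7.5, 200 mM NaCl, 1 mM MgCl2, 5% glycerol, 2 mM DTT, 2 mg/ml BSA. After washes, bound protein was eluted in SDS loading buffer and analysed by SDS-PAGE with Sypro-Ruby staining. Two independent replicates.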

Imp7 = test: Pull-down from HeLa cytosol, Imp7; format: binding; details: biotinylated peptide, western blot
Outline: (§4)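 Biotin-DPR bait (5 μg per 10 μl beads) immobilised overnight with 2 mg/ml ovalbumin. Prey bound in B-buffer with 2 mg/ml BSA, washed without BSA, eluted in 2× SDS loading buffer. Two independent replicates.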

[4] = system: nuclear import of GCR2-GFP2-cNLS in HeLa cells; test: Hormone-induced nuclear import assay, cNLS reporter; format: cell-based; details: 10 µM TMR-GR25, 2 h; three independent experiments, 14-61 cells
Outline: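 HeLa cells were passaged at least twice in DMEM with 10% dialyzed FBS and expressed the GCR2-GFP2-MBP-cNLS reporter. They were pre-incubated 2 h with 10 µM TMR-labeled DPR peptide added once to serum-free imaging medium. Import was induced with 5 µM (final) dexamethasone, and spinning-disk live imaging ran 40–50 min at 2.5-min intervals. Only peptide-positive cells were quantified. N/C ratio is given as mean ± SEM of three experiments, with area under the curve compared by unpaired t test.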

Impβ = test: Pull-down from HeLa cytosol, Impβ; format: binding; details: biotinylated peptide, western blot
Outline: as §4

TNPO3 = test: Pull-down from HeLa cytosol, TNPO3; format: binding; details: biotinylated peptide, western blot
Outline: as §1

[5] = system: GCR2-GFP2 reporter in HeLa cells; test: Diffusion of reporter without NLS into nucleus; format: cell-based; details: 10 µM TMR-GR25, 2 h; three independent experiments, 43-102 cells
Impα1 = test: Pull-down with purified Impα1; format: binding; details: biotinylated peptide, purified Impα1, Figure S1E
Outline: as §3

GAPDH in HeLa cytosol = test: Sedimentation assay from HeLa cytosol, GAPDH; format: biochemical; details: highest GR/PR concentrations
Impb = details: FRET sensors and bead Halo assays; ref Hayes et al., 2019; cited from earlier work
[6] = system: Impβ (His-S-Impβ, in the absence of Impα); test: Sedimentation assay, Impβ alone; format: biochemical
Outline: as §2

[7] = system: GCR2-GFP2 reporter in cytoplasm; test: FRAP of cytoplasmic GCR2-GFP2 reporter; format: cell-based; details: 10 µM GR25, 2 h, dexamethasone; 34-38 cells, two independent experiments
TNPO1 = biological target: T1, TNPO1 (Homo sapiens, UniProt Q92973); test: Pull-down from HeLa cytosol, TNPO1; format: binding; details: biotinylated peptide, western blot
T1 sequence (Q92973 1-898): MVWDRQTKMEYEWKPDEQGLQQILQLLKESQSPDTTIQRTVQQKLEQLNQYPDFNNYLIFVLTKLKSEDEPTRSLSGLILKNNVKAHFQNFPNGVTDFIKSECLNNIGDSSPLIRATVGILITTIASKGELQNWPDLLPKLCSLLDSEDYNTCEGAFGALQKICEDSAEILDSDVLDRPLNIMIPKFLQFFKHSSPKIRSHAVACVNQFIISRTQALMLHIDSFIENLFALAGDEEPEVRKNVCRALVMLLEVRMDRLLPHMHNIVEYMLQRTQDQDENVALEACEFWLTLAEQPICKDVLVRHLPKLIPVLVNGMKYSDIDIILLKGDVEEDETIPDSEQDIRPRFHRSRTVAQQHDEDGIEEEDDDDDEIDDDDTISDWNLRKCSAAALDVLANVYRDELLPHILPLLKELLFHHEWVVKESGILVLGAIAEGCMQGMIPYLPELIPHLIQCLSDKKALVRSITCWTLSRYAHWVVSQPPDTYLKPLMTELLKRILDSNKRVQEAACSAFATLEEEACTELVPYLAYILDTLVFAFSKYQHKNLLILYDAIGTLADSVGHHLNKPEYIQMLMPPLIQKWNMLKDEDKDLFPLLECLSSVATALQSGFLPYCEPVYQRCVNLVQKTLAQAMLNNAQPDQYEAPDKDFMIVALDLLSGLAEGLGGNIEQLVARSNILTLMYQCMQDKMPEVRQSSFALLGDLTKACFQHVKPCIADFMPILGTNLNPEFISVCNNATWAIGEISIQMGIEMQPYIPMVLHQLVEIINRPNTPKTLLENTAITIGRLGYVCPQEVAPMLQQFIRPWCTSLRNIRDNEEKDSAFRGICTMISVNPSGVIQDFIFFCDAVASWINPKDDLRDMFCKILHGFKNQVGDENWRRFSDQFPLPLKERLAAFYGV
Outline: as §1

Impα3 [8] = test: Pull-down from HeLa cytosol, Impα3; format: binding; details: biotinylated peptide, western blot
Outline: as §4

TNPO1 (TEV-cleaved) = biological target: T2, TNPO1 (TEV-cleaved) (UniProt Q92973 1-898); test: fluorescence polarisation
T2 sequence (looked up): T1 sequence (Q92973 1-898)

[9] = 10-fold molar excess of TMR-labeled DPR, n = 3
[10] = extremely high concentrations (up to 40x)

In the case of “GP25: non-charged control DPR (GPGPGPGPGPGPGPGPGPGPGPGPGPGPGPGPGPGPGPGPGPGPGPGPGP; not fully specified; also: biotin, position not given here)”, the binding in pull-down [1] is reported as “not to the non-charged control DPR GP25”.

For “GST-GR25: recombinant GST fusion of GR25”, the “solubility of GST-GR25” value (GST-GR25 / TDP-43; absence of TDP-43) was “completely soluble” and the “solubility of GST-GR25” value (GST-GR25 / TDP-43; presence of cleaved TDP-43) was “moved efficiently into the pellet fraction”.

For “TMR-GR25: tetramethylrhodamine (TMR)-labeled GR25 (GRGRGRGRGRGRGRGRGRGRGRGRGRGRGRGRGRGRGRGRGRGRGRGRGR; also: TMR label, position not given here)”, the “oligomer formation of Impα3 (SDS-resistant)” value (from here on “oligomer formation of Impα3”) (Impα3 (His-Impα3)) was “oligomer formation” and the “oligomer formation of TNPO1 (SDS-resistant)” value (shortened to “oligomer formation of TNPO1”) (TNPO1 (His-TNPO1)) was “oligomer formation”.

With “TMR-PR25: tetramethylrhodamine (TMR)-labeled PR25 (PRPRPRPRPRPRPRPRPRPRPRPRPRPRPRPRPRPRPRPRPRPRPRPRPR; also: TMR label, position not given here)” the “oligomer formation of Impα3” value (Impα3 (His-Impα3)) was “oligomer formation” and the “oligomer formation of TNPO1” value (TNPO1 (His-TNPO1)) was “oligomer formation”.

For “poly-GP: non-charged DPR species; in the experiments GP25 (GPGPGPGPGPGPGPGPGPGPGPGPGPGPGPGPGPGPGPGPGPGPGPGPGP; not fully specified; also: biotin, position not given here) [reference compound]”, the TDP-43 condensate formation [2] was “no effect”, the “oligomer formation of Impα3” value (Impα3 (His-Impα3)) was “not poly-GP” and the “oligomer formation of TNPO1” value (TNPO1 (His-TNPO1)) was “not poly-GP”.

With “poly-GR: arginine-rich dipeptide repeat protein species; in the experiments mostly GR25” the “solubility of CRM1” value (CRM1; [9]) was “remained mainly soluble”, the “precipitation of CRM1, titration” value (CRM1; [10]) was “only partial or no precipitation” and the “direct binding in pull-down” value (Impα3 [3]) was “preferentially to poly-GR”. The binding in pull-down (Imp7) was “bound equally to both poly-GR and poly-PR”, the “nuclear import of cNLS reporter (N/C ratio)” value [4] was “reduced nuclear import” and the binding in pull-down (Impβ) was “bound equally to both poly-GR and poly-PR”. For the same molecule, the binding in pull-down (TNPO3) was “bound preferentially to poly-GR”, the “diffusion of reporter without NLS into nucleus (N/C ratio)” value [5] was “only mildly affected” and the “direct binding in pull-down” value (Impα1) was “preferentially to poly-GR”. The “precipitation of GAPDH from HeLa cytosol” value (GAPDH in HeLa cytosol) was “not precipitated”, the TDP-43 condensate formation [2] was “formation of condensates” and the “direct binding to Impb in vitro” value (Impb) was “direct binding”. The “solubility of Impβ” value [6, 9] was “remained mainly soluble”, the “precipitation of Impβ, titration” value [6, 10] was “only partial or no precipitation” and the “mobility of GCR2-GFP2 reporter in cytoplasm (FRAP)” value [7] was “unchanged”. For the same molecule, the binding in pull-down (TNPO1) was “bound preferentially to poly-GR”, the binding in pull-down (Impα3 [8]) was “bound equally to both poly-GR and poly-PR” and the “oligomer formation of Impα3” value (Impα3 (His-Impα3)) was “SDS-resis-tant oligomers”. The “oligomer formation of TNPO1” value (TNPO1 (His-TNPO1)) was “SDS-resis-tant oligomers”.

For {FITC′}-GRGRGRGRGRGRGRGRGRGRGRGRGRGRGRGRGRGRGRGRGRGRGRGRGR [FITC-GR25], the Kd (TNPO1 (TEV-cleaved)) was roughly 0.2 µM.

With {FITC′}-PRPRPRPRPRPRPRPRPRPRPRPRPRPRPRPRPRPRPRPRPRPRPRPRPR [FITC-PR25] the Kd (TNPO1 (TEV-cleaved)) was roughly 0.2 µM.
